The values that follow come from ChEMBL document CHEMBL5143761, “Aroylhydrazone Glycoconjugate Prochelators Exploit Glucose Transporter 1 (GLUT1) to Target Iron in Cancer Cells” (ACS Med Chem Lett, 2022).

The subject of data set [1] is A2780. Description: Antiproliferative activity against human A2780 cells incubated for 72 hrs by MTT assay. It is filed as functional, cell-based. The note with it: A2780, 72 h. Put shortly: (§1)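 MTT assay after 72 h continuous exposure in MDA-MB-231 breast and A2780 ovarian cancer cells and MRC-5 normal lung fibroblasts. IC50 taken from the resulting dose–response.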

For data set [2], the system named is MDA-MB-231. Description: Antiproliferative activity against human MDA-MB-231 cells incubated for 72 hrs by MTT assay. The data set is classed as functional, cell-based. The following applies: MDA-MB-231, 72 h. Put shortly: as §1
A short description of data set [3]: Antiproliferative activity against human MRC5 cells incubated for 72 hrs by MTT assay. The data set is classed as toxicity, cell-based. The method, boiled down:
as §1

The test system of data set [4] is A2780. The experiment in a line: Induction of apoptosis in human A2780 cells assessed as early apoptosis level at 20 uM incubated for 48 hrs by PI and FITC-Annexin V staining based flow cytometry. The data set is classed as functional. The method, boiled down:
(§2)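 A2780 cells exposed to compound (20 μM) for 48 h. Cells then stained with FITC-Annexin V and propidium iodide and analysed by flow cytometry for early and late apoptotic fractions. Triplicate, mean ± standard deviation.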

The subject of data set [5] is A2780. The experiment in a line: Antiproliferative activity against human A2780 cells incubated for 72 hrs in presence of 12.5 uM GLUT1 inhibitor phloretin by MTT assay. It is filed as functional, cell-based. The method, boiled down:
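A2780 cells given test compound together with the GLUT1 inhibitor phloretin (12.5 μM) for 72 h. Read-out by MTT, giving IC50. Triplicate runs, reported as mean ± standard deviation.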

The test system of data set [6] is MDA-MB-231. The experiment in a line: Antiproliferative activity against human MDA-MB-231 cells ectopically overexpressing GLUT1 incubated for 72 hrs by MTT assay relative to normal cells. It is filed as functional, cell-based. Put shortly:
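MDA-MB-231 derivative line transduced to overexpress GLUT1 is compared with an isogenic control line transduced with the same vector expressing Turbo-635 fluorescent protein. GLUT1 levels were checked by Western blot. IC50 from MTT after 72 h. Triplicate, mean ± standard deviation.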

The nature of data set [7]: Induction of intracellular iron sequestration in human A2780 cells at 20 uM by calcein based fluorescence assay.
The nature of data set [8]: (§3) Inhibition of cellular uptake of fluorescent glucose 2-NBDG in human A2780 cells at 50 uM incubated for 20 mins by flow cytometry. It is filed as functional. The arrangement: scale not given: the % may be the effect or the level left. The method, boiled down:
(§4)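 A2780 cells held 12 h in glucose-free medium. They were then coincubated for 20 min with compound (50 μM) and 2-NBDG (100 μM) in growth medium with 1 g/L D-glucose. 2-NBDG uptake was read as flow-cytometric fluorescence, with phloretin (50 μM) as positive control. Triplicate, mean ± standard deviation.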

The test system of data set [9] is A2780. Description: Induction of apoptosis in human A2780 cells assessed as late apoptosis level at 20 uM incubated for 48 hrs by PI and FITC-Annexin V staining based flow cytometry. The data set is classed as functional. The method, boiled down:
as §2

Data set [10] in a line: Ratio of IC50 for antiproliferative activity against human A2780 cells incubated for 72 hrs in presence of 12.5 uM GLUT1 inhibitor phloretin by MTT assay to IC50 antiproliferative activity against human A2780 cells incubated for 72 hrs in absence of 12.5 uM GLUT1 inhibitor phloretin by MTT assay. It is filed as functional. The method, boiled down:
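A2780 ovarian cancer cells were treated for 72 h with compound, either alone or coincubated with the GLUT1 inhibitor phloretin at 12.5 μM. Viability was read by MTT assay. IC50 values were determined in triplicate under each condition and reported as averages ± standard deviation. The value is the IC50 with phloretin relative to the IC50 without it.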

For data set [11], the system named is A2780. Described as §3. The data set is classed as functional. Put shortly: as §4

Calls of active or inactive are those of the source. The calls are words filed in the database; no cut-off is given here.

Regarding `COC(=O)CCSSc1ccccc1/C=N/NC(=O)c1ccccc1`, the IC50 stood at 2.1 µM in data set [1] and 12 µM in data set [2]. For the same compound, the IC50 at 72 h in data set [3] was 12 µM. Moreover, the values for the Activity in data set [4] and in data set [7] were 5% and 20%, respectively. Further, the inhibition entry in data set [5] was “Active”. In addition, the result in [6] was Active.
As to `O=C(CCSSc1ccccc1/C=N/NC(=O)c1ccccc1)OC[C@H]1OC(O)[C@H](O)[C@@H](O)[C@@H]1O` (stereo partly drawn), the IC50 in data set [1] turned out to be 5.2 µM; in data set [2], 17 µM. In addition, in [3], it took 26 µM to reach half-maximal inhibition (IC50 at 72 h). In addition, the Activity in data set [4] is 5%; in [8] it was above 20%; in data set [7], 20%. Moreover, in data set [6], the outcome was Active.
Regarding `O=C(CCSSc1ccccc1/C=N/NC(=O)c1ccccc1)N[C@H]1C(O)O[C@H](CO)[C@@H](O)[C@@H]1O` (stereo partly drawn), the IC50 worked out at 5.3 µM in [1] and 17 µM in data set [2]. Besides, the IC50 at 72 h in data set [3] was 33 µM. In addition, the Activity in data set [4] was 5%; in data set [8], above 20%; in [7], 20%. Besides, in data set [6], the outcome was Active.
As for `O=C(CCSSc1ccccc1/C=N/NC(=O)c1ccccc1)OC[C@H]1OC(O)C[C@@H](O)[C@@H]1O` (stereo partly drawn), the IC50 was determined as 2.5 µM in [1] and 22 µM in data set [2]. Further, the IC50 at 72 h in [3] came to 29 µM. In addition, the Activity was 5% in data set [4], 20% in data set [9], above 20% in data set [8] and 20% in [7]. Further, the “Ratio IC50” value in [10] was above 5. Further, in [6], the result was Active.
`CC(=O)N(O)CCCCCNC(=O)CCC(=O)N(O)CCCCCNC(=O)CCC(=O)N(O)CCCCCN` [DEFEROXAMINE]: the IC50 in data set [1] turned out to be 3.5 µM; in [2], 6.1 µM. For the same compound, in [3], the IC50 at 72 h turned out to be 9 µM.
Take `O=C(CCc1ccc(O)cc1)c1c(O)cc(O)cc1O`: the inhibition result in [11] was “Active”.
With `OC[C@H]1OC(O)C[C@@H](O)[C@@H]1O` (stereo partly drawn), the results for the Activity in data set [4] and in [9] were 3.6% and 3.4%, respectively.
The corresponding values for `O=C(N/N=C/c1ccccc1O)c1ccncc1` [SALINAZID] are 7.8% and 38%.
